Assay results reported in ChEMBL document CHEMBL4024804 (J Med Chem, 2018).
pIC50: −log10 of the molar value. Active and inactive are the calls of the source. The calls are words filed in the database; no cut-off is given here.

Key:
A-375 [1] = experiment: Antimigratory activity in human A375 cells assessed as wound closure at 5 nM after 22 hrs (reference value: 60.7 +/- […]); assay type: functional
A-375 [2] = experiment: Antimigratory activity in human A375 cells assessed as wound closure at 25 nM after 22 hrs (reference value: 60.7 +/- […]); assay type: functional
RPMI-7951 [3] = experiment: Antimigratory activity in human RPMI7951 cells at 5 nM after 18 hrs by wound healing assay; assay type: functional, cell-based
RPMI-7951 [4] = experiment: Antimigratory activity in human RPMI7951 cells assessed as wound closure at 25 nM after 18 hrs (reference value: 71.8 +/- 1.8%); assay type: functional
A-375 [5] = experiment: Antitumor activity against human A375 cells xenografted in nude mouse assessed as tumor growth inhibition at 15 mg/kg, ip administered every other day for 2 weeks relative to control; assay type: functional; settings: A-375, ip, 336 h, read-out: TGI
How it was run: (§1)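 Nude mice 6–8 weeks old; 2 × 10^6 A375 cells in FBS-free medium with Matrigel injected sc into dorsal flank. At about 100 mm3 mice were randomized, n = 8. Drug in 2:1 PEG300/PBS given ip every other day. Volume measured by caliper three times weekly (a × b2 × 0.5).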

[6] = Cytotoxicity against human PC3-TxR cells after 72 hrs by MTS assay; assay type: functional, cell-based
How it was run: (§2)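 Cells treated 72 h at 10 concentrations, 0.03 nM–1 μM, n = 4. MTS read at 490 nm; IC50 by nonlinear regression. RI = resistant IC50 / parental IC50.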

PC-3 [7] = experiment: Antitumor activity against human PC3 cells xenografted in nude mouse assessed as decrease in tumor volume at 15 mg/kg, ip administered every other day for 3 weeks; assay type: functional, organism-based
How it was run: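 PC-3 cells (2.5 × 10^6) with Matrigel injected subcutaneously in dorsal flank of nude mice. At ~100 mm3, randomized (n = 8). Dosing ip every other day in 2:1 PEG300/PBS; vehicle PEG300/PBS 1:1. Caliper volume a × b2 × 0.5 three times weekly.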

Mus musculus = experiment: Toxicity in nude mouse xenografted with human PC3-TxR cells assessed as decrease in body weight at 15 mg/kg, ip administered every other day for 2 weeks; assay type: organism-based; settings: in vivo, 336 h
[8] = Cytotoxicity against human DU145-TxR cells after 72 hrs by MTS assay; assay type: functional, cell-based; how it was run: as §2
A-375 [9] = experiment: Induction of apoptosis in human A375 cells xenografted in nude mouse assessed as increase in cleaved caspase-3 levels at 15 mg/kg, ip administered every other day for 2 weeks by immunohistochemical analysis; assay type: functional, organism-based
How it was run: (§3)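 Formalin-fixed, paraffin-embedded A375 xenograft tumors from mice dosed ip every other day (2:1 PEG300/PBS). Serial sections immunostained with rabbit anti-cleaved caspase 3 antibody by the ABC-DAB method.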

PC3-TxR [10] = experiment: Antitumor activity against human PC3-TxR cells xenografted in nude mouse assessed as decrease in tumor volume at 15 mg/kg, ip administered every other day for 3 weeks; assay type: functional, organism-based
How it was run: (§4)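 Paclitaxel-resistant PC-3/TxR, kept drug-free at least 1 week beforehand, implanted subcutaneously (2.5 × 10^6 cells with Matrigel) in nude mice. Randomized at ~100 mm3 (n = 7). Dosing ip every other day in 2:1 PEG300/PBS. Volume by caliper (a × b2 × 0.5) three times weekly, tumors weighed at end. One-way ANOVA with Dunnett's test versus vehicle.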

PC-3 [11] = experiment: Cytotoxicity against human PC3 cells after 72 hrs by MTS assay; assay type: functional, cell-based; settings: PC-3, 72 h; how it was run: as §2
PC3-TxR [12] = experiment: Antitumor activity against human PC3-TxR cells xenografted in nude mouse assessed as decrease in tumor weight at 15 mg/kg, ip administered every other day for 3 weeks; assay type: functional, organism-based; how it was run: as §4
Homo sapiens [13] = species on record: Homo sapiens; experiment: Inhibition of tubulin polymerization in human WM164 cells assessed as decrease in polymeric tubulin filaments at 100 nM after 18 hrs using DAPI by immunofluorescence-based confocal microscopic method; assay type: cell-based
How it was run: (§5)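 WM164 cells on glass coverslips (125 000 cells/well), incubated overnight, treated 18 h with 100 nM compound or DMSO vehicle. Stained with anti-α-tubulin and Alexa Fluor 647 anti-mouse IgG, mounted in DAPI-containing medium, and imaged by confocal microscopy.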

[14] = Resistance index, ratio of IC50 for human PC3-TxR cells to IC50 for human PC3 cells; assay type: functional
How it was run: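 Cells were treated 72 h with 10 concentrations from 0.03 nM to 1 μM, four replicates, A490 read. IC50 by nonlinear regression. RI = IC50 resistant / IC50 parental.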

Homo sapiens [15] = species on record: Homo sapiens; experiment: Inhibition of tubulin polymerization in human WM164 cells assessed as fragmentation of microtubules at 100 nM after 18 hrs using DAPI by immunofluorescence-based confocal microscopic method; assay type: cell-based; how it was run: as §5
DU-145 = experiment: Cytotoxicity against human DU145 cells after 72 hrs by MTS assay; assay type: functional, cell-based; settings: DU-145, 72 h; how it was run: as §2
Homo sapiens [16] = species on record: Homo sapiens; experiment: Inhibition of tubulin polymerization in human WM164 cells assessed as increase in cytoplasmic soluble tubulin levels at 100 nM after 18 hrs using DAPI by immunofluorescence-based confocal microscopic method; assay type: cell-based; how it was run: as §5
[17] = Resistance index, ratio of IC50 for human DU145-TxR cells to IC50 for human DU145 cells; assay type: functional; how it was run: as §2
M14 = experiment: Cytotoxicity against human M14 cells after 72 hrs by MTS assay; assay type: functional, cell-based; settings: M14, 72 h
How it was run: (§6)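 Melanoma cells grown in DMEM with 10% FBS and seeded at 1800–3500 cells per well, then incubated overnight. Cells treated for 72 h with 10 concentrations from 0.03 nM to 1 μM, with DMSO vehicle, in four replicates. MTS added for at least 1 h at 37 °C and absorbance read at 490 nm. IC50 obtained by nonlinear regression.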

RPMI-7951 [18] = experiment: Antimigratory activity in human RPMI7951 cells after 18 hrs by wound healing assay; assay type: functional, cell-based
How it was run: (§7)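 A375 and RPMI7951 monolayers seeded overnight (200 000 cells/well, triplicate), scratched with a pipet tip, washed, then given medium with 5 or 25 nM compound; untreated control wells. Imaged at 0 h and at 18 h (RPMI7951) or 22 h (A375); wound channel area measured and percent closure calculated. Dunnett's test versus control.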

[19] = Antitumor activity against human PC3-TxR cells xenografted in nude mouse assessed as tumor growth inhibition at 30 mg/kg, ip administered every other day for 3 weeks; assay type: functional; settings: 504 h, read-out: TGI
How it was run: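 Nude mice 6–8 weeks old; 2.5 × 10^6 PC-3/TxR cells with Matrigel injected sc into dorsal flank. […] At about 100 mm3 mice were randomized, n = 7. Drug in 2:1 PEG300/PBS given ip every other day. Caliper volume a × b2 × 0.5. TGI computed from start and end mean volumes relative to the vehicle group.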

[20] = Acute toxicity in nude mouse administered as qd for 5 days; settings: in vivo
How it was run: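 Nude mice, 6–8 weeks old; compound formulated in PEG300 and given as five continuous daily administrations, then monitored for acute toxicity. A single-dose acute MTD was estimated first.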

RPMI-7951 [21] = experiment: Cytotoxicity against human RPMI7951 cells after 72 hrs by MTS assay; assay type: functional, cell-based; settings: RPMI-7951, 72 h; how it was run: as §6
RPMI-7951 [22] = experiment: Antimigratory activity in human RPMI7951 cells assessed as wound closure at 5 nM after 18 hrs (reference value: 71.8 +/- 1.8%); assay type: functional
Tubulin (Sus scrofa) = experiment: Inhibition of tubulin (porcine brain) polymerization measured every min for 50 mins
A-375 [23] = experiment: Induction of morphological changes in human A375 cells xenografted in nude mouse assessed as less microvessel density at 15 mg/kg, ip administered every other day for 2 weeks by immunohistochemical analysis; assay type: functional, organism-based
A-375 [24] = experiment: Antimigratory activity in human A375 cells after 22 hrs by wound healing assay; assay type: functional, cell-based; how it was run: as §7
A-375 [25] = experiment: Cytotoxicity against human A375 cells after 72 hrs by MTS assay; assay type: functional, cell-based; settings: A-375, 72 h; how it was run: as §6
A-375 [26] = experiment: Induction of morphological changes in human A375 cells xenografted in nude mouse assessed as less microvessel density at 30 mg/kg, ip administered every other day for 2 weeks by immunohistochemical analysis; assay type: functional, organism-based
A-375 [27] = experiment: Induction of apoptosis in human A375 cells xenografted in nude mouse assessed as increase in cleaved caspase-3 levels at 30 mg/kg, ip administered every other day for 2 weeks by immunohistochemical analysis; assay type: functional, organism-based; how it was run: as §3
A-375 [28] = experiment: Antitumor activity against human A375 cells xenografted in nude mouse assessed as decrease in tumor weight at 15 mg/kg, ip administered every other day for 2 weeks; assay type: functional, organism-based
How it was run: (§8)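 Nude mice (6–8 weeks) injected subcutaneously in dorsal flank with 2 × 10^6 A375 cells in Matrigel. At ~100 mm3, randomized (n = 8). Compound given ip every other day in 2:1 PEG300/PBS; vehicle equal parts PEG300/PBS. Tumors weighed at sacrifice; mean ± SEM, ANOVA with Dunnett's test versus vehicle.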

A-375 [29] = experiment: Antitumor activity against human A375 cells xenografted in nude mouse assessed as decrease in tumor weight at 30 mg/kg, ip administered every other day for 2 weeks; assay type: functional, organism-based; settings: 30 mg/kg; how it was run: as §8
A-375 [30] = experiment: Antitumor activity against human A375 cells xenografted in nude mouse assessed as tumor growth inhibition at 30 mg/kg, ip administered every other day for 2 weeks relative to control; assay type: functional; settings: A-375, ip, 336 h, read-out: TGI; how it was run: as §1
Liver = experiment: Half life in human liver microsomes by UPLC-MS analysis; assay type: ADME, microsome
How it was run: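 Compound at 10 mM in DMSO diluted into human liver microsomes (0.6381 mg/mL protein) in 0.1 M potassium phosphate pH 7.4 with EDTA. NADPH regenerating system added, incubated at 37 °C for 0–4 h in triplicate. Quenched with cold acetonitrile containing warfarin as internal standard, analysed by UPLC–MS SIR. ke from log-linear regression; t1/2 = ln 2/ke.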

Row | SMILES | Activity (A-375 [1]) | Activity (A-375 [2]) | Activity (RPMI-7951 [4]) | inhibition in vivo at 15 mg/kg (A-375 [5]) | pIC50 [6] | pIC50 [8] | Activity (A-375 [9]) | pIC50 (PC-3 [11]) | inhibition (Homo sapiens [13]) | Ratio IC50 [14] | inhibition (Homo sapiens [15]) | pIC50 (DU-145) | inhibition (Homo sapiens [16]) | Ratio IC50 [17] | also measured
1 | COc1cc2c(c(OC)c1OC)-c1ccc(OC)c(=O)cc1[C@@H](NC(C)=O)CC2 [COLCHICINE] | 46% | 20.7% | 42.8% | – | – | – | – | – | – | – | – | – | – | – | Activity (RPMI-7951 [3]): inactive
2 | CC(=O)O[C@H]1C(=O)[C@@]2(C)[C@H]([C@H](OC(=O)c3ccccc3)[C@]3(O)C[C@H](OC(=O)[C@H](O)[C@@H](NC(=O)c4ccccc4)c4ccccc4)C(C)=C1C3(C)C)[C@]1(OC(C)=O)CO[C@@H]1C[C@@H]2O [PACLITAXEL] | – | – | – | 76.5% | 6.96 | < 6.00 | Active | 8.43 | – | – | – | – | – | – | Activity (PC-3 [7]): Active; Activity (Mus musculus): Toxic; Activity (PC3-TxR [10]): inactive; Activity (PC3-TxR [12]): inactive
3 | CC(=O)O[C@@]12CO[C@@H]1C[C@H](O)[C@@]1(C)C(=O)[C@H](O)C3=C(C)[C@@H](OC(=O)[C@H](O)[C@@H](NC(=O)OC(C)(C)C)c4ccccc4)C[C@@](O)([C@@H](OC(=O)c4ccccc4)[C@H]21)C3(C)C [DOCETAXEL ANHYDROUS] | – | – | – | – | 7.55 | 6.45 | – | 9.30 | inactive | 55.8 | inactive | 10.00 | inactive | >3523 | –
4 | COc1ccc2c(c1)CCCN2c1nc(Cl)nc2ncccc12 | 36.4% | 16.9% | 25.5% | 57.1% | 8.06 | 7.70 | Active | 7.90 | Active | 0.7 | Active | 7.74 | Active | 1.1 | pIC50 (M14): 8.26; Activity (RPMI-7951 [18]): Dose-dependent effect; inhibition in vivo at 30 mg/kg [19]: 55.6%; MTD at 120 h [20]: 50 mg/kg; pIC50 (RPMI-7951 [21]): 8.09; Activity (RPMI-7951 [22]): 46.4%; inhibition (Tubulin (Sus scrofa)): Dose-dependent effect; Activity (A-375 [23]): Active; Activity (A-375 [24]): Dose-dependent effect; pIC50 (A-375 [25]): 8.25; Activity (A-375 [26]): Active; Activity (A-375 [27]): Active; Activity (A-375 [28]): Active; Activity (A-375 [29]): Active; inhibition in vivo at 30 mg/kg (A-375 [30]): 72.3%; t1/2 (Liver): 1.4 h
